# Sampled rows, rich in hits. Any-hit rate of the full collection: about 1.7%.
# AI-2 QS mod – modulates the Vibrio harveyi AI-2 quorum sensing system | 300,000 compounds, 0.4% hits | activity change, % at 7.5 µM | Vibrio harveyi JMH597 AI-2 luminescence/OD600 ratio, 9 h; active compounds read low; strain lacks LuxN and CqsS sensors; 0 = neutral-control median; in the data active = activity change below about -75%, passing the limit was not always enough;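 also: luminescence divided by OD600 gain over 9 h not by final OD600 alone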
# Rce1 inhib – inhibitors of yeast Ras-converting enzyme. Q03530. yeast membranes, quenched prenylated peptide cleavage fluorescence. calls only. 290,000 compounds, 0.27% hits. AID 2563;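 active = fall in fluorescence gain of 50% or more versus controls, with final raw signal at or below 3038400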;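 also: plate controls were neutral control wells for no effect and wells lacking membranes for full effect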
# Target sequence (Q03530 whole entry, looked up): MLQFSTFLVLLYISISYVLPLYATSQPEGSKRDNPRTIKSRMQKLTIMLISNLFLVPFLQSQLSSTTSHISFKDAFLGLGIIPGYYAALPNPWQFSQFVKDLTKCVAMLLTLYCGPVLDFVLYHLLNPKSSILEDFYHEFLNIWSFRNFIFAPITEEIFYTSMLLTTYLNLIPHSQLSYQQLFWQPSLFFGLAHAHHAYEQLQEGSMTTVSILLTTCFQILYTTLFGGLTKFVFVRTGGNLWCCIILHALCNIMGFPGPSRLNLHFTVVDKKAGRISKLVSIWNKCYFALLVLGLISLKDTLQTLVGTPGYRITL
# CAL PDZ FP-1 – human CAL PDZ-peptide interaction inhibition; Q9HD26; purified CAL PDZ, TMR-peptide fluorescence polarization, 1 h; inhibition, % at 20 µM; 330,000 compounds, 0.02% hits; AID 504414;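 active = highest replicate inhibition of at least 40%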;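 also: plate controls were DMSO neutral control wells for no effect and unlabeled competitor peptide control wells for full effect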
#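 System: tagged CAL PDZ domain. Schedule: 1 h room-temperature incubation prior to read. Signal: fluorescence polarization (mP). Measure: percent inhibition from loss of millipolarization.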
# CAL PDZ FP-2 – inhibitors of human CAL PDZ peptide binding; Q9HD26; purified CAL PDZ, TMR-peptide fluorescence polarization, 1 h; inhibition, % at 24.9 µM; 300,000 compounds, 0.92% hits; AID 602252;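 active = mean inhibition of at least 30% with at least half of replicates also reaching 30%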;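 also: 0% = DMSO neutral control and 100% = excess unlabeled competitor peptide PRC23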
# ARNT-TACC3 inh – ARNT/TACC3 interaction disruption; Q9Y6A5; AlphaScreen His-ARNT PAS-B/GST-TACC3 binding, luminescence; TACC3 fragment carries E629A point mutation; inhibition, % at 9.99 µM; 390,000 compounds, 0.66% hits; AID 623870;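 active = mean inhibition of replicates at least 50% and at least half of replicates each reaching 50%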;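 also: 0% = complete ARNT plus TACC3 wells and 100% = ARNT alone without TACC3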
# * marks the source's active call; other numbers are inactive results; i = inactive; nt = no result shown; + = active, no number.
SMILES,AI-2 QS mod,Rce1 inhib,CAL PDZ FP-1,CAL PDZ FP-2,ARNT-TACC3 inh
O=C(Nc1ccccc1Cl)NC1(C(=O)N2CCC(O)CC2)CCCCC1,-4.1,i,-2.0,-4.2,-3.3
Cc1ccc(C(=O)NNC(=O)c2ccc(NS(=O)(=O)c3cccs3)cc2)o1,nt,nt,1.3,nt,-0.1
Cc1ccccc1/C=N/Nc1nc2ccccc2[nH]1,7.9,i,0.1,1.6,18.5
O=C(NCc1ccccn1)c1ccc(Cl)c(S(=O)(=O)N2CCCCCC2)c1,6.6,i,-1.5,-3.5,46.2*
COc1ccc(C(=O)NNC(=S)NC(=O)c2ccc(OC)cc2)cc1,36.8,i,-0.9,9.9,-0.3
COC(=O)C1C(O)C(C)C(O)C(C)(O)/C=C\C=C(/C)C(=O)Nc2c(C)c(OC(C)=O)c3c(c2O)C(=O)C(C)=C2OCOC(=C23)/C(C)=C/C(C)(O)C(O)C(C)C1O (centres undefined),-159.8*,i,0.6,-0.3,29.2
CN(C)c1cc(O)c(C(=S)Nc2ccccc2)c(N(C)C)c1,-4.5,+,-2.2,-2.2,5.1
COC(=O)[C@H](Cc1ccccc1)NC(=O)NC(C)CCc1ccccc1 (some centres undefined),0.8,i,nt,42.0*,3.9
O=C(Cc1n[nH]c(=O)c2ccccc12)OCC(=O)c1ccc(F)cc1,34.7,i,-0.7,-1.9,-2.1
COc1ccc(CN2CCNC(=O)C2CC(=O)N(Cc2nccn2C)C(C)C)c(OC)c1 (centres undefined),24.2,i,-4.0,4.0,-3.9
COc1cc(N/N=C/c2ccc(N(C)C)cc2)ncn1,17.2,i,0.6,-3.4,-1.0
Cc1cc(N)n(-c2ccc(S(=O)(=O)N3CCOCC3)cc2[N+](=O)[O-])n1,15.2,i,-0.4,1.3,-0.1
CCOC(=O)CC(NC(=O)C(CC)c1ccccc1)c1ccccc1Cl (centres undefined),8.5,i,-0.9,-9.6,-4.8
N#C/C(=C/c1ccc(O)c(O)c1)c1nc2ccccc2[nH]1,39.6,i,2.9,114.5*,18.8
O=C(CNc1ccc2ccccc2c1)N/N=C/c1ccc(C(=O)O)cc1,12.6,i,-2.0,-3.3,nt
Cc1ccc(NC(=O)c2ccc3snnc3c2)cc1,2.1,i,-1.8,-5.6,-0.3
CC(=O)Nc1ccc(NC(=O)COC(=O)COc2ccc3ccccc3c2)cc1,nt,nt,-0.4,104.7*,-0.8
O=C(COc1ncnc2ccccc12)Nc1ccc(S(=O)(=O)N2CCOCC2)cc1,-92.1*,i,-2.4,-3.4,-1.2
O=C1CN(C(=O)COc2ccccc2Cl)c2ccccc2N1,nt,nt,-0.5,44.7*,-5.1
O=C(Cc1ccc([N+](=O)[O-])cc1)NCc1ccccn1,26.4,i,-0.6,75.8*,2.3
COc1ccc(-c2csc(NC(=O)c3ccccc3NS(=O)(=O)c3ccc(F)c(F)c3)n2)cc1,41.3,i,-0.5,42.4*,2.2
O=C(Cc1c(C(=O)O)[nH]c2ccccc12)NCCN1CCN(c2cccc(Cl)c2)CC1,9.9,i,0.0,62.0*,0.6
O=C(CN1CCN(c2nc(-c3ccc(F)cc3)cs2)CC1)Nc1ccc2c(c1)OCO2,1.2,i,-2.4,nt,3.0
Cc1cc(Cn2ccnc2)c(C)c([N+](=O)[O-])c1Cn1ccnc1,-15.5,i,-0.9,-1.9,5.1
CN1CCN(CCCNC(=O)c2cc3c(=O)n(C)c4ccccc4c3s2)CC1,27.8,+,-0.2,1.0,1.5
SMILES,AI-2 QS mod,Rce1 inhib,CAL PDZ FP-1,CAL PDZ FP-2,ARNT-TACC3 inh
COC(=O)/C(=C/Nc1ccccc1)[N+](=O)[O-],13.2,i,-1.7,3.8,nt
COc1ccc(CC(=O)Nc2ccc(F)c(S(=O)(=O)N3CCOCC3)c2)cc1,nt,nt,-1.4,nt,5.0
CCN(CCCNC(=O)CC(C(=O)N1CCc2ccccc21)n1ccnc1)c1ccccc1 (centres undefined),13.9,i,-0.1,-5.0,14.6
CCCn1c(=C(C#N)C#N)s/c(=C2\C=Cc3ccccc3N2CC)c1=O,nt,nt,0.1,54.9*,-2.9
CC(=O)Nc1ccc(S(=O)(=O)Nc2nc3ccccc3nc2Nc2cccc(O)c2)cc1,23.5,i,-1.8,-3.0,-9.0
O=C(Nc1ccccc1)Nc1ncc([N+](=O)[O-])s1,-85.6*,nt,-0.7,4.4,1.6
CC(OC(=O)Cc1coc2cc3c(cc12)CCC3)C(=O)NCc1ccc2c(c1)OCO2 (centres undefined),1.8,i,-1.1,-2.3,-5.2
O=C(CC1CC1)Nc1ccc2c(c1)[C@H]1C[C@H](CC(=O)NC3CCCC3)O[C@@H](CO)[C@H]1O2,nt,nt,nt,nt,0.2
COc1ccc(OC)c(NC(=O)c2cc3oc4ccccc4c3cc2O)c1,21.3,+,-1.4,-3.1,2.2
COc1cc(N/N=C/c2ccccc2O)ncn1,8.7,i,-5.1,nt,62.9*
CN1CCN(c2cc(-c3ccccc3)nc3cc(-c4ccc(F)cc4)nn23)CC1,19.5,i,-3.0,-4.7,nt
COc1cccc(-c2ccc(SCC(=O)NC3CCCC3)nn2)c1,25.4,i,-1.7,0.0,-6.1
Cc1ccc(NC(=S)N(CCCN2CCCC2)Cc2cccn2Cc2ccc(Cl)cc2)cc1C,10.0,i,-2.4,78.9*,1.3
O=C(O)CC/C(=N\NC(=O)CNC(=O)/C=C/c1ccccc1)c1ccccc1,32.0,i,0.9,4.0,-4.6
COc1ccccc1C(=O)COC(=O)Cc1n[nH]c(=O)c2ccccc12,13.2,i,-3.4,31.1*,0.6
CC[C@@]1(c2cccc(C)c2)C(=O)N(C(=O)OC)N1C(=O)OC,15.9,i,0.1,-2.5,nt
CSC(=S)NN=C(C)c1cccc(C)n1,nt,nt,-0.1,2.8,58.9*
Cc1c(N)cccc1N,nt,nt,-0.3,-4.0,nt
O=C(CSc1nc(-c2ccccc2)cc(C(F)(F)F)n1)N1CCOCC1,2.4,i,-1.5,96.3*,-23.8
O=C(Nc1cccnc1)c1cc(-c2ccc(Br)cc2)nc2ccccc12,56.8,nt,0.2,68.1*,-0.4
COCC(=O)N1CCC(Oc2ccc(C(=O)NCc3cnc(C)cn3)cc2)CC1,-0.2,i,6.6,56.9*,-9.7
CNC(=O)NC(=O)Cn1nc2n(c1=O)-c1ccccc1SC2,16.9,i,0.1,53.2*,-0.8
O=C(Nc1ccc(OC(F)(F)F)cc1)Oc1ccccc1N1CCOCC1,-57.7,i,-0.3,-4.9,-4.1
Cc1ccccc1C(=O)NN1CCOCC1,24.0,i,-0.1,81.9*,-34.9
Cc1ccc(CN2CCNC(=O)C2CC(=O)NC2CCCCCC2)o1 (centres undefined),14.5,+,-0.6,-1.0,nt
COc1ccc(S(=O)(=O)N(C)C[C@H]2OCCCC[C@@H](C)Oc3ccc(NC(=O)Nc4ccc5c(c4)OCO5)cc3C(=O)N([C@@H](C)CO)C[C@@H]2C)cc1,nt,nt,nt,nt,22.3
O=C(O)c1ccc(/C=N/NC(=O)c2cc3ccccc3cc2O)cc1,nt,nt,-1.3,45.8*,8.5
Oc1ccc(Cl)cc1C1=Nc2ccccc2N=C(c2ccco2)C1,10.5,i,-2.1,-0.8,-1.4

# Source: PubChem BioAssay (Broad Institute)
